Values joined by “and” are separate entries in the source; they are usually repeats but may differ in a detail not shown here. Equal values may be shown once.
Columns and labels:
HT-29 [1] = experiment: Percent inhibition at G2/M phase of cell cycle at a dose of 20 ng/mL after 72 hours of induction in HT-29/Mx cell line; type: functional; details: Homo sapiens, HT-29, 72 h
How it was run: (§1)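 HT29 or HT29/Mx cells were treated for 72 h, then fixed in 70% ice-cold ethanol. Cells were stained with PBS containing 30 μg/mL propidium iodide and 66 units/mL RNase A, and DNA content was measured by flow cytometry on at least 10^4 cells to give G1, S and G2/M fractions.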

Mus musculus [2] = experiment: Toxic deaths at dose of 20 mg/kg (i.v.) to nude mice bearing sc Human colon carcinoma Xenografts tested in 4 animals; type: functional; details: route intravenous
How it was run: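 Tumor fragments of A2780, A2780/Dx or HT29/Mx grafted sc in both flanks of Swiss athymic nude mice, 4–5 mice per group. Drug given iv once weekly on 3 days: days 4, 11, 18 (A2780, HT29/Mx) or days 7, 14, 21 (A2780/Dx). Dosing started at mean tumor volume 80–100 mm3. Toxic deaths recorded as deaths/total mice.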

Mus musculus [3] = experiment: In vivo antileukemic activity towards P388 Murine Leukemia at a dose of 10.0 mg/kg, expressed as body weight change; type: functional
HT-29 [4] = experiment: Percent inhibition at G1 phase of cell cycle at a dose of 100n g/mL after 72 hours of induction in HT-29 cell line; type: functional, Homo sapiens; how it was run: as §1
Mus musculus [5] = experiment: In vivo antileukemic activity towards P388 Murine Leukemia at a dose of 22.5 mg/kg; type: functional
HT-29 [6] = experiment: Percent inhibition at G1 phase of cell cycle at a dose of 25 ng/mL after 72 hours of induction in HT-29 cell line; type: functional; details: Homo sapiens, HT-29, 72 h; how it was run: as §1
Mus musculus [7] = experiment: In vivo antileukemic activity towards P388 Murine Leukemia at a dose of 35.0 mg/kg; type: functional
HT-29 [8] = experiment: In vitro Cytotoxic activity of compound in comparison with reference compounds in human cell line HT-29; type: functional, cell-based
How it was run: (§2)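 Monolayer lines were used: A2780, A2780/Dx, DU145 and PC3 in RPMI 1640, LoVo and LoVo/Dx in Ham's F-12, and HT29 and HT29/Mx in McCoy's 5A, each with 10% FBS. Drug exposure was 72 h. […] Resistance index = IC50 in resistant / IC50 in sensitive line.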

Mus musculus [9] = experiment: In vivo antileukemic activity towards P388 Murine Leukemia at a dose of 22.5 mg/kg, expressed as body weight change; type: functional
LoVo [10] = experiment: In vitro Cytotoxic activity of compound in comparison with reference compounds in human cell line LoVo/Dx(RI); type: functional, cell-based; how it was run: as §2
HT-29 [11] = experiment: Percent inhibition at G1 phase of cell cycle at a dose of 20 ng/mL after 72 hours of induction in HT-29/Mx cell line; type: functional; details: Homo sapiens, HT-29, 72 h; how it was run: as §1
Mus musculus [12] = experiment: Long-term survivors when compound was tested for in vivo antileukemic activity towards P388 Murine Leukemia at dose of 2.5 mg/kg tested in 12 animals; type: functional
Mus musculus [13] = experiment: Tumor volume inhibition administered iv at a dose of 6.7 mg/kg to nude mice bearing sc Human A2780/Dx Xenografts; type: functional, A2780 ADR
How it was run: (§3)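 Swiss nude athymic mice carrying tumor fragments grafted sc in both flanks, 4–5 mice (8–10 tumors) per group. Tumor lines kept by sc passage. Dosing iv once weekly for 3 doses, starting at mean tumor volume ca. 80–100 mm3 (A2780, HT29/Mx: days 4, 11, 18; A2780/Dx: days 7, 14, 21). Diameters measured twice weekly; TV = d²×D/2. %TVI treated vs control assessed 3–10 days after last dose.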

A2780 [14] = experiment: In vitro Cytotoxic activity of compound in comparison with reference compounds in human cell line A2780; type: functional, cell-based; how it was run: as §2
Mus musculus [15] = experiment: Long-term survivors when compound was tested for in vivo antileukemic activity towards P388 Murine Leukemia at dose of 5.0 mg/kg tested in 18 animals; type: functional
HT-29 [16] = experiment: Effect of compound as percent survival at dose of 25 ng/mL on HT-29 cell line after 72 hours; type: functional; details: Homo sapiens, HT-29, 72 h; read-out: Survival
How it was run: (§4)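 HT29 or mitoxantrone-resistant HT29/Mx monolayers grown in McCoy's 5A with 10% FBS and 1% 1 M Hepes at 37 °C, 5% CO2. Cells exposed to drug for 72 h. Survival measured by cell counting and given as percent of untreated control.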

HT-29 [17] = experiment: Percent inhibition at S phase of cell cycle at a dose of 100n g/mL after 72 hours of induction in HT-29 cell line; type: functional, Homo sapiens
How it was run: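 HT29 and mitoxantrone-resistant HT29/Mx colon adenocarcinoma monolayers in McCoy's 5A with 10% FBS and 1% 1 M Hepes, 37 °C, 5% CO2. Drug exposure 72 h. Cells then fixed in 70% ice-cold ethanol, washed twice and resuspended in PBS with 30 μg/mL propidium iodide and 66 units/mL RNase A. At least 10^4 cells per sample read for DNA content by flow cytometry. G1/S/G2M fractions reported as percentages.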

HT-29 [18] = experiment: Percent inhibition at G2/M phase of cell cycle at a dose of 10 ng/mL after 72 hours of induction in HT-29/Mx cell line; type: functional; details: Homo sapiens, HT-29, 72 h; how it was run: as §1
A2780 [19] = experiment: In vitro Cytotoxic activity of compound in comparison with reference compounds in human cell line A2780/Dx(RI); type: functional, cell-based; how it was run: as §2
Mus musculus [20] = experiment: In vivo antileukemic activity towards P388 Murine Leukemia at a dose of 1.0 mg/kg; type: functional
Mus musculus [21] = experiment: Long-term survivors when compound was tested for in vivo antileukemic activity towards P388 Murine Leukemia at dose of 30.0 mg/kg tested in 6 animals; type: functional
L1210 = experiment: Compound was tested in vitro for cytotoxicity against L1210 murine cell line (48 hr exposure to compound); type: functional, cell-based; details: Mus musculus, L1210, 48 h
How it was run: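 L1210 cells were grown in RPMI 1640 with 5% FBS, 37 °C, 5% CO2, and exposed to drug for 48 h. Growth was read by Lowry cellular protein. IC50 is the concentration giving 50% growth inhibition, reported as the mean of at least three independent experiments ± SEM.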

HT-29 [22] = experiment: Effect of compound as percent survival at dose of 10 ng/mL on HT-29/Mx cell line after 72 hours; type: functional; details: Homo sapiens, HT-29, 72 h; read-out: Survival; how it was run: as §4
Mus musculus [23] = experiment: Tumor volume inhibition administered iv at a dose of 10 mg/kg to nude mice bearing sc Human ovarian carcinoma Xenografts; type: functional; how it was run: as §3
Mus musculus [24] = experiment: Long-term survivors when compound was tested for in vivo antileukemic activity towards P388 Murine Leukemia at dose of 10.0 mg/kg tested in 12 animals; type: functional
Mus musculus [25] = experiment: In vivo antileukemic activity towards P388 Murine Leukemia at a dose of 10 mg/kg, expressed as body weight change; type: functional
LoVo [26] = experiment: In vitro Cytotoxic activity of compound in comparison with reference compounds in human cell line LoVo; type: functional, cell-based; how it was run: as §2
Mus musculus [27] = experiment: Long-term survivors when compound was tested for in vivo antileukemic activity towards P388 Murine Leukemia at dose of 10.0 mg/kg tested in 18 animals; type: functional
HT-29 [28] = experiment: In vitro Cytotoxic activity of compound in comparison with reference compounds in human cell line HT-29/Mx(RI); type: functional, cell-based; how it was run: as §2
Mus musculus [29] = experiment: Antileukemic activity expressed as number of toxic deaths/total number of mice at dose 30.0 mg/kg tested in 6 animals; type: functional
Mus musculus [30] = experiment: In vivo antileukemic activity towards P388 Murine Leukemia at a dose of 35.0 mg/kg, expressed as body weight change; type: functional

`CN(C)CCNc1ccc2ncnc3c2c1C(=O)c1c(O)ccc(O)c1-3` was tested, and the inhibition at 0.02 µg/mL (HT-29 [1]) was 31%, the Toxic deaths (Mus musculus [2]) was 0 and the Body weight change (Mus musculus [3]) was 0.98 BWC. For the same compound, the Inhibition (HT-29 [4]) was 23%, the “T/C (ratio of treated to control)” value (Mus musculus [5]) was 215% and the inhibition at 0.025 µg/mL (HT-29 [6]) was 48%. For the same compound, the “T/C (ratio of treated to control)” value (Mus musculus [7]) was -110%, the IC50 (HT-29 [8]) was 49.1 nM and the Body weight change (Mus musculus [9]) was 0.88 BWC. The IC50 (LoVo [10]) was 12.7 nM, the inhibition at 0.02 µg/mL (HT-29 [11]) was 58% and the LTS (Mus musculus [12]) was 0. For the same compound, the TVI (Mus musculus [13]) was 46%, the IC50 (A2780 [14]) was 8.3 nM and the LTS (Mus musculus [15]) was 1. For the same compound, the viability at 0.025 µg/mL (HT-29 [16]) was 53%, the Inhibition (HT-29 [17]) was 21% and the inhibition at 0.01 µg/mL (HT-29 [18]) was 30%. The IC50 (A2780 [19]) was 9.5 nM, the “T/C (ratio of treated to control)” value (Mus musculus [20]) was 118% and the LTS (Mus musculus [21]) was 0. For the same compound, the IC50 (L1210) was 1.29 nM, the viability at 0.01 µg/mL (HT-29 [22]) was 100% and the TVI (Mus musculus [23]) was 62% and 80%. The LTS (Mus musculus [24]) was 0, the Body weight change (Mus musculus [25]) was 0.98 BWC and the IC50 (LoVo [26]) was 11.1 nM. The LTS (Mus musculus [27]) was 0, the IC50 (HT-29 [28]) was 56.9 nM and the Toxic deaths (Mus musculus [29]) was 2. The Body weight change (Mus musculus [30]) was 0.73 BWC.

From ChEMBL document CHEMBL1132370, “8,11-dihydroxy-6-[(aminoalkyl)amino]-7H-benzo[e]perimidin-7-ones with activity in multidrug-resistant cell lines: synthesis and antitumor evaluation” (J Med Chem, 1999)
